Kir21 inh = inhibitors of mouse Kir2.1 inward-rectifier potassium channel; P35561; HEK293-Kir2.1, FluxOR thallium flux fluorescence; stronger effect = lower value; B-score at 10 µM; 310,000 compounds, 0.85% hits;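 active = fluorescence ratio B-score at or below minus 3 SD of library scores, with starting-brightness B-score within 2 SD, cut at about -4.2 in these data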;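 also: channel flux triggered by added potassium and thallium sulfate stimulus; B-score of peak minus minimum fluorescence over baseline after thallium stimulus; more negative B-score means stronger Kir2.1 block with less thallium influx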
TRPC4 agonist = opens the mouse TRPC4 cation channel | 310,000 compounds, 0.49% hits | Q9QUQ5 | B-score at 10 µM | HEK293 TRPC4beta/mu-opioid, Fluo4 calcium fluorescence; stronger effect = higher value;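 active = B-score above 5 SD of library B-scores, and initial fluorescence ratio not above library mean plus 5 SD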;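 also: positive B-score marks a calcium rise read as TRPC4 activation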
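Material: HEK293 stable line with TRPC4beta plus mu-opioid receptor; technique: Fluo4 calcium-sensitive dye fluorescence, kinetic, 1 Hz baseline; timing: Fluo4 dye loading 45 min at room temperature, 110 s recording; controls: assay buffer as low control, maximal DAMGO as high control; read-out: integrated baseline-normalised fluorescence ratio, converted to per-well B score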
TRPC4 inh = blocks the mouse TRPC4 cation channel | 300,000 compounds, 0.39% hits | HEK293 TRPC4beta/mu-opioid, DAMGO-evoked Fluo4 calcium flux; stronger effect = lower value | B-score at 10 µM | Q9QUQ5;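 active = B-score over 3 SD under the library average, no early fluorescence shift, positive overall ratio signal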
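Test system – stable TRPC4beta/mu-opioid receptor HEK293 cells · Probe or stimulus – DAMGO, a submaximal dose followed by a maximal one · Dosing – one concentration per compound · Signal – Fluo4 calcium fluorescence by kinetic imaging, 5 s 1 Hz baseline · Evaluation – per-well B score of integrated baseline-normalized Fluo4 ratio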
TRPC6 inh = mouse TRPC6 channel inhibition; Q61143; HEK293-TRPC6, membrane potential dye, ACh-evoked depolarization; stronger effect = lower value; B-score at 10 µM; 310,000 compounds, 1.1% hits; AID 2553;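 active = B-score under library mean minus 3 SD, initial fluorescence not abnormally high, positive integrated signal ratio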;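 also: B-score derived from integrated fluorescence ratio over the kinetic read; more negative B-score means stronger inhibition of depolarization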
TRPC6 act = activates the mouse TRPC6 cation channel. Q61143. HEK293-TRPC6 membrane potential dye fluorescence; stronger effect = higher value. B-score at 10 µM. 310,000 compounds, 0.13% hits;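 active = B-score of the integrated fluorescence ratio above library mean plus 3 SD, and starting fluorescence ratio within library mean plus 5 SD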;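 also: higher score means more depolarization so channel activation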
TRPC4 potent = allosterically enhances the mouse TRPC4 cation channel | Q9QUQ5 | B-score at 10 µM | HEK293 TRPC4beta/mu-opioid, DAMGO EC20, Fluo-4 Ca2+ flux; stronger effect = higher value | 310,000 compounds, 0.42% hits;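 active = B-score of calcium response area above 5 SD of library B-scores, with initial fluorescence ratio within 5 SD of library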;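 also: B-score of integrated fluorescence ratio over time as area under calcium response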
HEK293 MPD ctr = counter-screen for TRPC6 modulators: effect in parental HEK293 cells; AID 488924; membrane potential signal change, % at 10 µM; membrane potential dye fluorescence; shares compounds with TRPC6 inh; 2,400 compounds, 51% hits;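 active = membrane potential signal moves up or down beyond 5 SD from buffer-only wells, on both duplicate plates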
HEK293 MPD ctr 2 = second counter-screen for TRPC6 modulators: effect in parental HEK293 cells; shares compounds with TRPC6 inh; membrane potential dye fluorescence; after compound, maximal acetylcholine stimulation; inhibition, % at 10 µM; 2,400 compounds, 14% hits;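 active = membrane potential signal drops by more than 5 SD from the mean control signal, in both duplicate plates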;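 also: plate controls were acetylcholine ECmax control wells for no effect and buffer only wells for full effect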
TRPC4 ctr mod = tests whether TRPC6 modulators also affect mouse TRPC4. shares compounds with TRPC6 inh. HEK293 TRPC4/mu-opioid, membrane potential fluorescence. percent change from control (negative = decrease, positive = increase), % at 10 µM. 2,400 compounds, 69% hits. AID 488927;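 active = membrane potential signal moved up or down beyond 5 SD of buffer control wells, in both duplicate plates, actives on both sides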;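 also: plate controls were assay buffer wells for no effect and DAMGO maximal-effect wells for full effect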
TRPC4/MOR inh 2 = second selectivity test of TRPC6 modulators against mouse TRPC4 | AID 488928 | inhibition, % at 10 µM | shares compounds with TRPC6 inh | HEK293 TRPC4/mu-opioid, membrane potential dye fluorescence; stimulated with maximal-effect DAMGO | 2,400 compounds, 55% hits;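 active = drop in membrane potential signal beyond 5 SD of the control wells in both duplicate plates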;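 also: TRPC4 counter screen for TRPC6 hits run under conditions tuned for TRPC6 not TRPC4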
TRPC6 block conf = confirmation of mouse TRPC6 inhibitors | AID 488960 | 3,300 compounds, 43% hits | inhibition, % at 10 µM | shares compounds with TRPC6 inh | HEK293-TRPC6, membrane potential dye, ACh-evoked depolarization;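 active = fluorescence ratio falls more than 5 SD below the full-stimulation control mean, in both duplicate runs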;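 also: integrated fluorescence ratio of peak minus minimum over baseline after agonist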
TRPC6 act confirm = confirmation of mouse TRPC6 activators; activation, % at 10 µM; HEK293-TRPC6 membrane potential dye fluorescence, FDSS; shares compounds with TRPC6 inh; 2,800 compounds, 11% hits;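 active = ratio signal rise beyond 5 SD above unstimulated control wells' mean, seen in both duplicate runs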;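 also: plate controls were buffer EC0 wells for no effect and acetylcholine ECmax response for full effect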
* = called active by the depositor. Most compounds without a hit are left out; they make up all but 2.9% or so of the library.

`Clc1ccc(Cn2c(-c3cccnc3Cl)nc3ccccc32)c(Cl)c1` gave Kir21 inh 0.78, TRPC4 agonist inactive, TRPC4 inh inactive, TRPC6 inh inactive, TRPC6 act inactive and TRPC4 potent inactive.
Screening C#CCOCCOCCOCCNc1nc(N2CCN(C(=O)[C@H]([C@@H](C)CC)n3cc([C@@H](N)Cc4ccc(O)cc4)nn3)CC2)nc(N2CCN(C(=O)[C@H]([C@@H](C)CC)n3cc([C@@H](N)Cc4ccc(O)cc4)nn3)CC2)n1 returned Kir21 inh -0.49, TRPC4 agonist inactive, TRPC4 inh inactive, TRPC6 inh -6*, TRPC6 act inactive, TRPC4 potent inactive, HEK293 MPD ctr -102%*, HEK293 MPD ctr 2 inactive, TRPC4 ctr mod -28%*, TRPC4/MOR inh 2 inactive, TRPC6 block conf inactive and TRPC6 act confirm inactive.
`CCN(CC)CCn1c2c(c(SCC(=O)Nc3nc4ccccc4s3)nc1=O)CCC2` gave Kir21 inh -2.2, TRPC4 agonist inactive, TRPC4 inh inactive, TRPC6 inh inactive, TRPC6 act inactive and TRPC4 potent inactive.
Screening CCOc1ccccc1/C=N/NC(=O)CNC(=O)c1cccs1 returned Kir21 inh -0.07, TRPC4 agonist inactive, TRPC4 inh inactive, TRPC6 inh inactive, TRPC6 act inactive and TRPC4 potent inactive.
For Nc1c(C(=O)c2ccccc2)sc2nsc(SCCN3CCCC3)c12 the results were Kir21 inh -3.5, TRPC4 agonist 86*, TRPC4 inh inactive, TRPC6 inh inactive, TRPC6 act 65*, TRPC4 potent inactive, HEK293 MPD ctr active, HEK293 MPD ctr 2 inactive, TRPC4 ctr mod 272%*, TRPC4/MOR inh 2 36%*, TRPC6 block conf inactive and TRPC6 act confirm 513%*.
For O=C(NNC(=S)Nc1ccccc1Cl)c1ccccc1Br the results were Kir21 inh -0.11, TRPC4 agonist inactive, TRPC4 inh inactive, TRPC6 inh inactive, TRPC6 act inactive and TRPC4 potent inactive.
CC(=O)Nc1ccccc1OCC(=O)NCC(F)(F)F was read as Kir21 inh -0.74, TRPC4 agonist inactive, TRPC4 inh inactive, TRPC6 inh inactive, TRPC6 act inactive and TRPC4 potent inactive.
`O=S(=O)(c1ccc(Cl)c(NC(=S)N/N=C/c2ccc(O)cc2)c1)N1CCOCC1` gave Kir21 inh -0.09, TRPC4 agonist inactive, TRPC4 inh inactive, TRPC6 inh -9.1*, TRPC6 act inactive, TRPC4 potent inactive, HEK293 MPD ctr inactive, HEK293 MPD ctr 2 inactive, TRPC4 ctr mod inactive, TRPC4/MOR inh 2 inactive, TRPC6 block conf inactive and TRPC6 act confirm inactive.
Screening Nc1cc(=O)nc(SCC(=O)Nc2ccccc2Cl)n1-c1ccccc1 returned Kir21 inh 0.33, TRPC4 agonist inactive, TRPC4 inh inactive, TRPC6 inh inactive, TRPC6 act inactive and TRPC4 potent inactive.

Bioassay records (PubChem BioAssay)
